From ChEMBL document CHEMBL1155167, “Fluoroquinolone resistance in atypical pneumococci and oral streptococci: evidence of horizontal gene transfer of fluoroquinolone resistance determinants from Streptococcus pneumoniae” (2007)
≈ marks a conversion by molar mass, not a printed value.

Key:
Streptococcus mitis [1] = assay: Antimicrobial activity against Streptococcus mitis HK135786 with gyrA Ser114Gly, and parC Ser52Gly, Asn91Asp mutation by broth dilution method; type: functional
In short: (§1)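 Ciprofloxacin and levofloxacin MICs were determined by broth dilution following CLSI (formerly NCCLS) guidance. S. pneumoniae ATCC 6303 and ATCC 49619 served as control strains. Reference strains were S. mitis ATCC 49456 and S. oralis ATCC 10557. The clinical isolates came from patients at a Hong Kong teaching hospital.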

Streptococcus oralis [2] = assay: Antimicrobial activity against Streptococcus oralis HK575 with gyrA Ser114Gly, Leu155Val and parC Ser52Gly, Asn91Asp, Pro140Ser mutation by broth dilution method; type: functional; in short: as §1
Streptococcus oralis [3] = assay: Antimicrobial activity against Streptococcus oralis HK496 with gyrA Ser114Gly, and parC Ser52Gly, Asn91Asp mutation by broth dilution method; type: functional; in short: as §1
Streptococcus oralis [4] = assay: Antimicrobial activity against Streptococcus oralis HK816 with gyrA Ser81Leu, Ser114Gly and parC Ser52Gly, Ser79Tyr, Asn91Asp mutation by broth dilution method; type: functional; in short: as §1
Streptococcus pneumoniae [5] = assay: Antimicrobial activity against Streptococcus pneumoniae L15 with parC Asp83Asn Lys137Asn and parE Ile460Val mutation by broth dilution method
Streptococcus mitis [6] = assay: Antimicrobial activity against Streptococcus mitis HK666 with gyrA Ser114Gly, and parC Ser52Gly, Asn91Asp, Glu135Asp mutation by broth dilution method; type: functional; in short: as §1
Streptococcus viridans [7] = assay: Antimicrobial activity against Viridans streptococcus L21 with gyrB Ser494Thr and parC Lys137Asn mutation by broth dilution method; type: functional; in short: as §1
Streptococcus viridans [8] = assay: Antimicrobial activity against Viridans streptococcus L19 with gyrA Ser114Gly, gyrB Ser494Thr, parC Ser52Gly, Asn91Asp and parE Ile460Val mutation by broth dilution method; type: functional; in short: as §1
Streptococcus pneumoniae [9] = assay: Antimicrobial activity against atypical Streptococcus pneumoniae L4 by broth dilution method
Streptococcus pneumoniae [10] = assay: Antimicrobial activity against Streptococcus pneumoniae L13 with parC Asp83Tyr and parE Ile460Val mutation by broth dilution method
Streptococcus viridans [11] = assay: Antimicrobial activity against Viridans streptococcus L7 with gyrA Ser114Gly, gyrB Ser494Thr and parC Ser52Gly, Asn91Asp mutation by broth dilution method; type: functional; in short: as §1
Streptococcus oralis [12] = assay: Antimicrobial activity against Streptococcus oralis HK754 with gyrA Ser81Leu, Ser114Gly, gyrB Ser494Thr, parC Ser52Gly, Asp83Tyr, Asn91Asp and parE Arg447Ser mutation by broth dilution method; type: functional; in short: as §1
Streptococcus pneumoniae [13] = assay: Antimicrobial activity against atypical Streptococcus pneumoniae L9 with gyrA Ser114Gly, gyrB Ser494Thr and parC Lys137Asn mutation by broth dilution method
Streptococcus pneumoniae [14] = assay: Antimicrobial activity against atypical Streptococcus pneumoniae L8 with parC Ser52Gly, Phe55His, Ser58Gly, Asn91Asp, Lys197Asn mutation by broth dilution method
Streptococcus viridans [15] = assay: Antimicrobial activity against Viridans streptococcus L17 with gyrA Ser114Gly, gyrB Ser494Thr and parC Ser52Gly, Asn91Asp mutation by broth dilution method; type: functional; in short: as §1
Streptococcus oralis [16] = assay: Antimicrobial activity against Streptococcus oralis HK271 with gyrA Ser114Gly, and parC Ser52Gly, Asn91Asp mutation by broth dilution method; type: functional; in short: as §1
Streptococcus pneumoniae [17] = assay: Antimicrobial activity against Streptococcus pneumoniae L5 with parE Ile460Val mutation by broth dilution method
Streptococcus oralis [18] = assay: Antimicrobial activity against Streptococcus oralis HK386 with gyrA Ser114Gly, and parC Ser52Gly, Asn91Asp mutation by broth dilution method; type: functional; in short: as §1
Streptococcus mitis [19] = assay: Antimicrobial activity against Streptococcus mitis HK680 with gyrA Ser114Gly, and parC Ser52Gly, Asn91Asp mutation by broth dilution method; type: functional; in short: as §1
Streptococcus pneumoniae [20] = assay: Antimicrobial activity against atypical Streptococcus pneumoniae L25 with parC Lys137Asn mutation by broth dilution method
Streptococcus oralis [21] = assay: Antimicrobial activity against Streptococcus oralis HK51with gyrA Ser114Gly, and parC Ser52Gly, Asn91Asp mutation by broth dilution method; type: functional; in short: as §1
Streptococcus oralis [22] = assay: Antimicrobial activity against Streptococcus oralis ATCC 10557 with gyrA Ser114Gly, and parC Ser52Gly, Asn91Asp mutation by broth dilution method; type: functional; in short: as §1
Streptococcus mitis [23] = assay: Antimicrobial activity against Streptococcus mitis HK651 with gyrA Ser114Gly, and parC Ser52Gly, Asn91Asp mutation by broth dilution method; type: functional; in short: as §1
Streptococcus oralis [24] = assay: Antimicrobial activity against Streptococcus oralis HK619 with gyrA Ser114Gly, and parC Ser52Gly, Asn91Asp mutation by broth dilution method; type: functional; in short: as §1
Streptococcus mitis [25] = assay: Antimicrobial activity against Streptococcus mitis HK29 with gyrA Ser114Gly, and parC Ser52Gly, Asn91Asp mutation by broth dilution method; type: functional; in short: as §1
Streptococcus mitis [26] = assay: Antimicrobial activity against Streptococcus mitis HK188 with gyrA Ser114Gly, and parC Ser52Gly, Asn91Asp, Glu135Asp mutation by broth dilution method; type: functional; in short: as §1
Streptococcus pneumoniae [27] = assay: Antimicrobial activity against Streptococcus pneumoniae L12 with gyrA Ser81Phe, parC Ser79 Phe and parE Ile460Val mutation by broth dilution method
Streptococcus pneumoniae [28] = assay: Antimicrobial activity against Streptococcus pneumoniae L22 with parC Lys137Asn and parE Ile460Val mutation by broth dilution method
Streptococcus pneumoniae [29] = assay: Antimicrobial activity against atypical Streptococcus pneumoniae L27 with parC Ser52Gly, Asn91Asp, Glu135Asp mutation by broth dilution method

O=C(O)c1cn(C2CC2)c2cc(N3CCNCC3)c(F)cc2c1=O [CIPROFLOXACIN]
MIC (Streptococcus mitis [1]): 4 µg/mL (≈ 12.1 µM)
MIC (Streptococcus oralis [2]): 1 µg/mL (≈ 3.02 µM)
MIC (Streptococcus oralis [3]): 2 µg/mL (≈ 6.04 µM)
MIC (Streptococcus oralis [4]): 32 µg/mL (≈ 96.6 µM)
MIC (Streptococcus pneumoniae [5]): 8 µg/mL (≈ 24.1 µM)
MIC (Streptococcus mitis [6]): 2 µg/mL (≈ 6.04 µM)
MIC (Streptococcus viridans [7]): 16 µg/mL (≈ 48.3 µM)
MIC (Streptococcus viridans [8]): 4 µg/mL (≈ 12.1 µM)
MIC (Streptococcus pneumoniae [9]): 4 µg/mL (≈ 12.1 µM)
MIC (Streptococcus pneumoniae [10]): 4 µg/mL (≈ 12.1 µM)
MIC (Streptococcus viridans [11]): 4 µg/mL (≈ 12.1 µM)
MIC (Streptococcus oralis [12]): 128 µg/mL (≈ 386 µM)
MIC (Streptococcus pneumoniae [13]): 4 µg/mL (≈ 12.1 µM)
MIC (Streptococcus pneumoniae [14]): 8 µg/mL (≈ 24.1 µM)
MIC (Streptococcus viridans [15]): 4 µg/mL (≈ 12.1 µM)
MIC (Streptococcus oralis [16]): 4 µg/mL (≈ 12.1 µM)
MIC (Streptococcus pneumoniae [17]): 4 µg/mL (≈ 12.1 µM)
MIC (Streptococcus oralis [18]): 4 µg/mL (≈ 12.1 µM)
MIC (Streptococcus mitis [19]): 2 µg/mL (≈ 6.04 µM)
MIC (Streptococcus pneumoniae [20]): 4 µg/mL (≈ 12.1 µM)
MIC (Streptococcus oralis [21]): 4 µg/mL (≈ 12.1 µM)
MIC (Streptococcus oralis [22]): 2 µg/mL (≈ 6.04 µM)
MIC (Streptococcus mitis [23]): 1 µg/mL (≈ 3.02 µM)
MIC (Streptococcus oralis [24]): 4 µg/mL (≈ 12.1 µM)
MIC (Streptococcus mitis [25]): 4 µg/mL (≈ 12.1 µM)
MIC (Streptococcus mitis [26]): 1 µg/mL (≈ 3.02 µM)
MIC (Streptococcus pneumoniae [27]): 64 µg/mL (≈ 193 µM)
MIC (Streptococcus pneumoniae [28]): 4 µg/mL (≈ 12.1 µM)
MIC (Streptococcus pneumoniae [29]): 4 µg/mL (≈ 12.1 µM)
